# Measured values as given in ChEMBL document CHEMBL1144511, “Synthesis and biological evaluation of phenolic Mannich bases of benzaldehyde and (thio)semicarbazone derivatives against the cysteine protease falcipain-2 and a chloroquine resistant strain of Plasmodium falciparum” (Bioorg Med Chem, 2007).
# What was measured:
# Falcipain 2 = target: T1, Falcipain 2 (Plasmodium falciparum, UniProt Q9N6S8); assay: Inhibition of Plasmodium falciparum recombinant falcipain-2
# T1 sequence (Q9N6S8 whole entry): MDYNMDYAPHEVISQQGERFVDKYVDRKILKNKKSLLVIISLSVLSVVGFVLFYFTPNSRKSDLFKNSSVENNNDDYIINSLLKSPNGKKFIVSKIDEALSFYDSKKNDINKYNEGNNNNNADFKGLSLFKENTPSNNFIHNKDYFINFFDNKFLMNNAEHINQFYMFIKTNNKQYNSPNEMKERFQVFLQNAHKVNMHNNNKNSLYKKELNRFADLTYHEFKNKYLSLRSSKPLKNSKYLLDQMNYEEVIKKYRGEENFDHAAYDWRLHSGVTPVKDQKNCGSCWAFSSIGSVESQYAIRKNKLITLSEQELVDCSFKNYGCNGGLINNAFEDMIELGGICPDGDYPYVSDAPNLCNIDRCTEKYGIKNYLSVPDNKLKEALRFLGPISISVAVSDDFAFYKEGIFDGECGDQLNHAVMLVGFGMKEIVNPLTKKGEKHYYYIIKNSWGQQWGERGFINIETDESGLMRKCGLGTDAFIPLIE
# How it was run: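 Recombinant enzyme (~1 nM) preincubated 30 min at room temperature with inhibitor dilutions (from 100× DMSO stocks) in 100 mM sodium acetate pH 5.5, 10 mM dithiothreitol; benzyloxycarbonyl peptide fluorogenic substrate then added, fluorescence followed continuously 30 min at room temperature. IC50 from activity versus inhibitor concentration plots.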
# Plasmodium falciparum = assay: Antiparasitic activity against Plasmodium falciparum W2; assay type: functional, organism-based
# How it was run: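 W2 (chloroquine-resistant) P. falciparum cultured at 1% parasitaemia, 2% haematocrit. Inhibitors from 10 mM DMSO stocks added to 20 μM final, then serially diluted to 10 μM, 2 μM, 0.4 μM, 80, 16 and 3.2 nM, in duplicate plates. Cultures kept 2 days at 37 °C, washed and fixed in 1% formaldehyde/PBS. Parasitaemia read by flow cytometry with YOYO-1 DNA stain.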
SMILES,IC50 (Falcipain 2),IC50 (Plasmodium falciparum)
O=C(NCCNc1ccnc2cc(Cl)ccc12)N/N=C/c1ccc(O)c(CN2CCCC2)c1O,0.72 µM,1.07 µM
O=C(NCCNc1ccnc2cc(Cl)ccc12)N/N=C/c1ccc(O)c(CN2CCN(c3ccnc4cc(Cl)ccc34)CC2)c1O,3.16 µM,0.077 µM
O=Cc1ccc(O)c(CN2CCN(c3ccnc4cc(Cl)ccc34)CC2)c1O,> 20 µM,1.07 µM
NC(=O)N/N=C/c1ccc(O)c(CN2CCN(c3ccnc4cc(Cl)ccc34)CC2)c1O,> 20 µM,0.25 µM
NC(=S)N/N=C/c1ccc(O)c(CN2CCN(c3ccnc4cc(Cl)ccc34)CC2)c1O,2.25 µM,3.75 µM
CCN(CC)Cc1c(O)ccc(C=O)c1O,> 20 µM,> 10 µM
NC(=S)N/N=C/c1ccc(O)c(CN2CCCC2)c1O,5.85 µM,> 10 µM
CN1CCN(Cc2c(O)ccc(/C=N/NC(N)=S)c2O)CC1,18.2 µM,> 10 µM
CCN(CC)Cc1c(O)ccc(/C=N/NC(N)=S)c1O,11.1 µM,> 10 µM
CCN(CC)Cc1c(O)ccc(/C=N/NC(=O)NCCNc2ccnc3cc(Cl)ccc23)c1O,2.6 µM,0.44 µM
O=Cc1ccc(O)c(CN2CCCCC2)c1O,> 20 µM,> 10 µM
O=Cc1ccc(O)c(CN2CCOCC2)c1O,> 20 µM,> 10 µM
NC(=S)N/N=C/c1ccc(O)c(CN2CCCCC2)c1O,3.8 µM,> 10 µM
CN1CCN(Cc2c(O)ccc(/C=N/NC(=O)NCCNc3ccnc4cc(Cl)ccc34)c2O)CC1,> 20 µM,0.38 µM
CN1CCN(Cc2c(O)ccc(C=O)c2O)CC1,> 20 µM,> 10 µM
O=Cc1ccc(O)c(CN2CCCC2)c1O,> 20 µM,> 10 µM
O=C(NCCNc1ccnc2cc(Cl)ccc12)N/N=C/c1ccc(O)c(CN2CCOCC2)c1O,> 20 µM,0.11 µM
NC(=S)N/N=C/c1ccc(O)c(CN2CCOCC2)c1O,> 20 µM,> 10 µM
O=C(NCCNc1ccnc2cc(Cl)ccc12)N/N=C/c1ccc(O)c(CN2CCCCC2)c1O,0.63 µM,0.27 µM
